Results published in ChEMBL document CHEMBL2069277, “Small molecules that regulate zymosan phagocytosis of macrophage through deactivation of Rho GTPases” (Bioorg Med Chem, 2012).
Each block holds one compound with its values, some of them ahead of it. Activity calls are given as the source filed them. The rule behind the calls is not given here.

Key:
[1] = tested on: RAW264.7; assay: Inhibition of zymosan phagocytosis in mouse RAW264.7 cells at 10 uM preincubated before zymosan addition by flow cytometry; format: functional, cell-based
Method in brief: (§1)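 CD11b+ peritoneal macrophages (4 × 10^6/well) or RAW264.7 cells (2 × 10^6/well) were adhered 2 h and pretreated 30 min (5, 10, 20 µM; screen at 10 µM). Cells were scraped, washed, and incubated with FITC-zymosan (5 particles/cell) for 1 h at 37 °C. After washing, uptake was read by flow cytometry as a phagocytic index relative to untreated cells. Cytochalasin D 5 µM was the control.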

[2] = organism: Mus musculus; assay: Inhibition of zymosan-induced PI3K in C57BL/6 mouse CD11b(+) peritoneal macrophages assessed as reduction in AKT Ser473 phosphorylation at 20 uM preincubated for 15 mins before zymosan exposure for 30 mins by Western blot
Method in brief: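 CD11b+ peritoneal macrophages from male C57BL/6 mice (thioglycollate-elicited; cells pooled from twenty mice) were pretreated with 20 µM for 15 min, then given zymosan 200 µg/ml for 30 min. Western blot for phospho-Akt (Ser473) and total Akt. p-Akt was quantified by densitometry and expressed as fold change.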

[3] = tested on: Peritoneal macrophage cell; assay: Inhibition of zymosan phagocytosis in C57BL/6 mouse CD11b(+) peritoneal macrophages at 20 uM preincubated before zymosan addition by flow cytometry; format: functional, cell-based; method in brief: as §1
[4] = tested on: Peritoneal macrophage cell; assay: Inhibition of zymosan phagocytosis in C57BL/6 mouse CD11b(+) peritoneal macrophages preincubated before zymosan addition by flow cytometry; format: functional, cell-based; method in brief: as §1
[5] = tested on: RAW264.7; assay: Inhibition of zymosan phagocytosis in mouse RAW264.7 cells preincubated before zymosan addition by flow cytometry; format: functional, cell-based; method in brief: as §1
[6] = tested on: RAW264.7; assay: Reduction in GTP-bound Rac1 protein expression in mouse RAW264.7 cells at 20 uM preincubated for 20 mins before zymosan exposure for 15 mins by Western blot based pull down assay; format: functional, cell-based
Method in brief: (§2)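 RAW264.7 cells were pretreated with 20 µM (20 min for Rac1 and Rac2; 5 min for Cdc42), then given zymosan 200 µg/ml for 15 min. GTP-bound Rac1, Rac2 and Cdc42 were pulled down with an active pull-down kit and western blotted. Bands were quantified by densitometry and normalized to β-actin.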

[7] = tested on: RAW264.7; assay: Reduction in GTP-bound Rac2 protein expression in mouse RAW264.7 cells at 20 uM preincubated for 20 mins before zymosan exposure for 15 mins by Western blot based pull down assay; format: functional, cell-based; method in brief: as §2
[8] = tested on: RAW264.7; assay: Reduction in GTP-bound Cdc42 protein expression in mouse RAW264.7 cells at 20 uM preincubated for 5 mins before zymosan exposure for 15 mins by Western blot based pull down assay; format: functional, cell-based; method in brief: as §2
[9] = Toxicity in zymosan-induced C57BL/6 mouse CD11b(+) peritoneal macrophages at 5 to 20 uM preincubated before zymosan addition; format: cell-based; settings: peritoneal macrophage cell
[10] = tested on: RAW264.7; assay: Toxicity in zymosan-induced mouse RAW264.7 cells at 5 to 20 uM preincubated before zymosan addition; format: cell-based; settings: raw264.7, 20 µM
[11] = tested on: Peritoneal macrophage cell; assay: Effect on TLR2 mRNA expression in C57BL/6 mouse CD11b(+) peritoneal macrophages at 20 uM preincubated for 30 mins before zymosan exposure for 6 hrs by real-time PCR
[12] = tested on: Peritoneal macrophage cell; assay: Effect on TLR6 mRNA expression in C57BL/6 mouse CD11b(+) peritoneal macrophages at 20 uM preincubated for 30 mins before zymosan exposure for 6 hrs by real-time PCR
[13] = tested on: Peritoneal macrophage cell; assay: Effect on TLR1 mRNA expression in C57BL/6 mouse CD11b(+) peritoneal macrophages at 20 uM preincubated for 30 mins before zymosan exposure for 6 hrs by real-time PCR
[14] = tested on: Peritoneal macrophage cell; assay: Effect on Dectin-1 mRNA expression in C57BL/6 mouse CD11b(+) peritoneal macrophages at 20 uM preincubated for 30 mins before zymosan exposure for 6 hrs by real-time PCR

Structure (SMILES): CCCOc1ccc(-c2cccc(C(=O)NCCCN3CCOCC3)c2)cc1
inhibition [1]: inactive

Structure (SMILES): CCCOc1ccc(-c2cccc(C(=O)NCCCN3CCCCC3)c2)cc1
inhibition [1]: Active

Structure (SMILES): CCCOc1ccc(-c2cccc(C(=O)NCCCN3CCCC3)c2)cc1
inhibition [1]: Active

inhibition [2]: Active
Structure (SMILES): O=c1cc(N2CCOCC2)oc2c(-c3ccccc3)cccc12
inhibition [3]: inactive

Structure (SMILES): CCCNC(=O)c1cccc(-c2ccc(OCCC)cc2)c1
inhibition [1]: Active

Structure (SMILES): CCCOc1ccc(-c2cccc(C(=O)NCCCN(C)C)c2)cc1
inhibition [1]: Active

Structure (SMILES): CCCOc1ccc(-c2cccc(C(=O)NCCCN(CC)CC)c2)cc1
inhibition [4]: Dose-dependent effect
inhibition [5]: Dose-dependent effect
Activity [6]: Active
Activity [7]: Active
Activity [8]: Active
Activity [9]: Non-toxic
Activity [10]: Non-toxic
Activity [11]: inactive
Activity [12]: inactive
Activity [13]: inactive
Activity [14]: inactive

Structure (SMILES): CCCOc1ccc(-c2cccc(C(=O)NCCN(CC)CC)c2)cc1
inhibition [1]: inactive
